From the M2OR odorant receptor database

Experiments:
Settings in all cases: stereoisomer not certain
OR4C13 (Homo sapiens) = OR4C13 (Homo sapiens) (UniProt Q8NGP0)
Outline: (§1)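 Values were gathered from published papers (main text and supplementary material), with extra details requested from the original authors when needed, and checked for typos and inconsistencies. Each receptor–molecule pair is called responsive (active) if the original authors judged the measured signal statistically different from baseline, and non-responsive (inactive) otherwise. Assay methods varied by source, often transient mammalian cell-line luciferase assays. Recorded details include cell line, G-protein, co-transfected protein and tags.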

OR4C16 (Homo sapiens) = molecular target: T1, OR4C16 (Homo sapiens) (UniProt Q8NGL9)
T1 sequence (whole entry): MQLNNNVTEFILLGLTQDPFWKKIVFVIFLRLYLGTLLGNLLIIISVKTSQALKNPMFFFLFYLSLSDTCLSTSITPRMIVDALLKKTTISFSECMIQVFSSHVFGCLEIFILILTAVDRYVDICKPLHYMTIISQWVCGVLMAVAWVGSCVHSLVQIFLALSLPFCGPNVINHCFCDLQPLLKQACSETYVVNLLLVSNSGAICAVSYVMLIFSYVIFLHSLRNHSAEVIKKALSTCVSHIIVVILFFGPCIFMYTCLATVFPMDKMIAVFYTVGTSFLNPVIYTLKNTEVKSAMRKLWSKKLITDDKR
Outline: as §1

OR4C3 = system: OR4C3
OR4C3, sequence (as listed by the source): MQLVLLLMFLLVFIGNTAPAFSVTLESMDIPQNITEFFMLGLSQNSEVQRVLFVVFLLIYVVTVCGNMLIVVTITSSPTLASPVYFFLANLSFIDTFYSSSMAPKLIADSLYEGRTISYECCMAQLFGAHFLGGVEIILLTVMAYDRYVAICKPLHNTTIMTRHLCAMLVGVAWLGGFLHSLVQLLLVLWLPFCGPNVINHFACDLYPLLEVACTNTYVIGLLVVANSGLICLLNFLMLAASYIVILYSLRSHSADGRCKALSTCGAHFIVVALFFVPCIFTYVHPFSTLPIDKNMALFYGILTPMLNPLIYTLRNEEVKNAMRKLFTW
Outline: as §1

OR4C45 (Homo sapiens) [1] = molecular target: OR4C45 (Homo sapiens) (UniProt A6NMZ5)
Outline: as §1
Target sequence in this assay (A6NMZ5 whole entry): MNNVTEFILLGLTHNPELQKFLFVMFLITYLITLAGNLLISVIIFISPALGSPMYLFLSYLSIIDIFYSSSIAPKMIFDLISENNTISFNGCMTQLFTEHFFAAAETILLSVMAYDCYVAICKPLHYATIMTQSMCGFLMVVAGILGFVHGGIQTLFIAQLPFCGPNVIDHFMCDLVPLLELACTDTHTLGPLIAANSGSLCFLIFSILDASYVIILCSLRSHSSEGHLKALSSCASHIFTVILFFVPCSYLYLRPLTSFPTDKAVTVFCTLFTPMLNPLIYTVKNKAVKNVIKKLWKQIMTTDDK

OR4C46 (Homo sapiens) = OR4C46 (Homo sapiens) (UniProt A6NHA9)
OR4C46 (Homo sapiens), sequence (A6NHA9 whole entry): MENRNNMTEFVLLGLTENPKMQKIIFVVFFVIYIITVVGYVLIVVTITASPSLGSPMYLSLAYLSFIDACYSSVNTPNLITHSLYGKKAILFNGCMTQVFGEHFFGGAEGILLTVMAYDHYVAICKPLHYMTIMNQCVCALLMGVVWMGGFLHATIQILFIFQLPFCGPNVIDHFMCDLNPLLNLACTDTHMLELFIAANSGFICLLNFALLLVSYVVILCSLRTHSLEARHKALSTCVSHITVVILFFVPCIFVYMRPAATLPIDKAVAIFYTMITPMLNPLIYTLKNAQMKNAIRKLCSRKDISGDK
Outline: as §1

OR4C5 (Homo sapiens) = OR4C5 (Homo sapiens) (UniProt Q8NGB2)
OR4C5 (Homo sapiens), sequence (Q8NGB2 whole entry): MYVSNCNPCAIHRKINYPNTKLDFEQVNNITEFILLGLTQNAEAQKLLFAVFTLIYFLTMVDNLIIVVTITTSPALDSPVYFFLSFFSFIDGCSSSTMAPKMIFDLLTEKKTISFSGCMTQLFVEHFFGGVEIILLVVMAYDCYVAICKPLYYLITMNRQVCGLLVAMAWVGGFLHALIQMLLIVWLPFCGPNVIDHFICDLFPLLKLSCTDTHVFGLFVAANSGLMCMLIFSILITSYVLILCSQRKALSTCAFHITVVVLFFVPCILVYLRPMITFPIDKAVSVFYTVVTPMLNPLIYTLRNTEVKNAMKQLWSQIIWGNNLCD
Outline: as §1

OR4C6 (Homo sapiens) = OR4C6 (Homo sapiens) (UniProt Q8NH72)
OR4C6 (Homo sapiens), sequence (Q8NH72 whole entry): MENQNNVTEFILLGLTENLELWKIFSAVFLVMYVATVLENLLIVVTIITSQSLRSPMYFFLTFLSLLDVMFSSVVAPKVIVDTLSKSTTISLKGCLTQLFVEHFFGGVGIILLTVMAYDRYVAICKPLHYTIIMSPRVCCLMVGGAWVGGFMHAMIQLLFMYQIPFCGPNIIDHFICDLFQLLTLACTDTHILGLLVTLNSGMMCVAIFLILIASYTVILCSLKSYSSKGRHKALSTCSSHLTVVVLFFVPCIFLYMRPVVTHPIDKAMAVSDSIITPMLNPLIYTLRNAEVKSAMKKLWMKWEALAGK
Outline: as §1

OR4C15 (Homo sapiens) = OR4C15 (Homo sapiens) (UniProt Q8NGM1)
OR4C15 (Homo sapiens), sequence (Q8NGM1 whole entry): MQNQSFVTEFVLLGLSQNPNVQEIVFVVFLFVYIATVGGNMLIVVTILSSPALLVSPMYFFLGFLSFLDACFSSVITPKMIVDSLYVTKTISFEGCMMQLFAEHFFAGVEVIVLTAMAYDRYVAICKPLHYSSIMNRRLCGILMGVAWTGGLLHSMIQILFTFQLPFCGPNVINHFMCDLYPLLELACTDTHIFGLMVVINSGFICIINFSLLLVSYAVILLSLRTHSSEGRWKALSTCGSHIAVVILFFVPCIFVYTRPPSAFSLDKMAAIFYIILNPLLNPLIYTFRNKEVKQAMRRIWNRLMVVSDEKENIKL
Outline: as §1

OR4C3 (Homo sapiens) = OR4C3 (Homo sapiens) (UniProt Q8NH37)
OR4C3 (Homo sapiens), sequence (Q8NH37 whole entry): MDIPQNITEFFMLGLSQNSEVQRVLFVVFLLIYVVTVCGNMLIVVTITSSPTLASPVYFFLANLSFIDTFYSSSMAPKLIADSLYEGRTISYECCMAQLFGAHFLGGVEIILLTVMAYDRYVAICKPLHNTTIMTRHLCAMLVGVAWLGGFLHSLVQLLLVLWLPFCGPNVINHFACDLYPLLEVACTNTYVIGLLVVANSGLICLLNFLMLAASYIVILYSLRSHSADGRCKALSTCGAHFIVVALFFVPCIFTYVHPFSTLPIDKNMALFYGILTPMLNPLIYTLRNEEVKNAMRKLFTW
Outline: as §1

OR4C45 (Homo sapiens) [2] = molecular target: T2, OR4C45 (Homo sapiens) (UniProt A6NMZ5); remark: listed apart in the source
T2 sequence (whole entry): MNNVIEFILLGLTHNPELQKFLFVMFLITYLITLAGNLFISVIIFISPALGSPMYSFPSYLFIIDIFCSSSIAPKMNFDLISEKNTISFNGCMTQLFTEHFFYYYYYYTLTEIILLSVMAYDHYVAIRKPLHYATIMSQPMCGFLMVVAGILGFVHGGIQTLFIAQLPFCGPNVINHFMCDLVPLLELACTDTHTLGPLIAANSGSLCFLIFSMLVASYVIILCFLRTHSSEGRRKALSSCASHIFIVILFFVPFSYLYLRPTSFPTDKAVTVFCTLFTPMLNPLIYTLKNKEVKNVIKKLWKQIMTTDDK
Outline: as §1

Measured: odorant receptor agonist call

OR4C13 (Homo sapiens), sequence (Q8NGP0 whole entry): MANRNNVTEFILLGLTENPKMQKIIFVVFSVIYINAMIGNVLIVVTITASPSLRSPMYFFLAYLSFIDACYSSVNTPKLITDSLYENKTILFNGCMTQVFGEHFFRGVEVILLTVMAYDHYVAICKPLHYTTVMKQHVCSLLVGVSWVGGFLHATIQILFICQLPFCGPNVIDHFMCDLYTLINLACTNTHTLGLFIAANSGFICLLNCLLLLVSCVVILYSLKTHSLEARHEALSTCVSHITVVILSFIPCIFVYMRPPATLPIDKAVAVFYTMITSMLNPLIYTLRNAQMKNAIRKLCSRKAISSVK

Cc1cnc(C)c(C)n1
not listed: OR4C15 (Homo sapiens) | OR4C3 (Homo sapiens) | OR4C45 (Homo sapiens) [2]
inactive: all other assays above

CC1=C(O)C(=O)C(C)O1 (centres undefined)
not listed: OR4C15 (Homo sapiens) | OR4C3 (Homo sapiens) | OR4C45 (Homo sapiens) [2]
inactive: all other assays above

CCCCC(S)C(C)CO (centres undefined)
not listed: OR4C3 | OR4C45 (Homo sapiens) [1]
inactive: all other assays above

CCCCCCC=CCCC=O
not listed: OR4C3 | OR4C45 (Homo sapiens) [1]
inactive: all other assays above

CCC(S)C(C)CO (centres undefined)
not listed: OR4C3 | OR4C45 (Homo sapiens) [1]
inactive: all other assays above

CC(C)=CCCC(C)=CCO
inactive: OR4C3

CC(=O)c1c(C)c([N+](=O)[O-])c(C(C)(C)C)c([N+](=O)[O-])c1C
not listed: OR4C3 | OR4C45 (Homo sapiens) [1]
inactive: all other assays above

CCCCCC(=O)C(C)C(C)=O (centres undefined)
not listed: OR4C3 | OR4C45 (Homo sapiens) [1]
inactive: all other assays above

CCC1OC(C)=C(O)C1=O (centres undefined)
not listed: OR4C15 (Homo sapiens) | OR4C3 (Homo sapiens) | OR4C45 (Homo sapiens) [2]
inactive: all other assays above

CCC1OC(=O)C(O)=C1C (centres undefined)
not listed: OR4C15 (Homo sapiens) | OR4C3 (Homo sapiens) | OR4C45 (Homo sapiens) [2]
inactive: all other assays above

CC1CCCCCCCCCCCCC(=O)C1 (centres undefined)
not listed: OR4C3 | OR4C45 (Homo sapiens) [1]
inactive: all other assays above

CCCC(S)CCOC(C)=O (centres undefined)
not listed: OR4C15 (Homo sapiens) | OR4C3 (Homo sapiens) | OR4C45 (Homo sapiens) [2]
inactive: all other assays above

CCCCCC(S)C(C)CO (centres undefined)
not listed: OR4C3 | OR4C45 (Homo sapiens) [1]
inactive: all other assays above

CC(CO)CS (centres undefined)
not listed: OR4C3 | OR4C45 (Homo sapiens) [1]
inactive: all other assays above

CC1=NC(C)C(C)S1 (centres undefined)
not listed: OR4C15 (Homo sapiens) | OR4C3 (Homo sapiens) | OR4C45 (Homo sapiens) [2]
inactive: all other assays above

CC1=C(O)C(=O)OC1C (centres undefined)
not listed: OR4C15 (Homo sapiens) | OR4C3 (Homo sapiens) | OR4C45 (Homo sapiens) [2]
inactive: all other assays above
